Reference: ChEMBL document CHEMBL5678805, “Intermittent administration of MEK inhibitor GDC-0973 plus PI3K inhibitor GDC-0941 triggers robust apoptosis and tumor growth inhibition” (Cancer Res, 2012)
The source made the active and inactive calls. No cut-off for these calls is given here.

Columns and labels:
[1] = Antitumor activity against human MOLM16 cells harboring FLT3 T227M mutant xenografted in mouse assessed as tumor growth inhibition at 2.5 mg/kg, po; format: functional, MOLM-16; settings: read-out: TGI
In short: (§1)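 Human tumor xenografts in mice were dosed orally at the indicated mg/kg. Tumor volume was measured with calipers as (L×W×W)/2. %TGI = 100 × [1 − (AUC treatment/d)/(AUC vehicle/d)], using the area under the fitted tumor-growth curve per day for each dose group relative to vehicle.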

[2] = target: Serine/threonine-protein kinase B-raf (Homo sapiens, UniProt P15056, V600E); test: Inhibition of B-RAF V600E (unknown origin)
[3] = target: Ribosomal protein S6 kinase beta-1 (Homo sapiens, UniProt P23443); test: Inhibition of p70S6K (unknown origin)
Chain of Ribosomal protein S6 kinase beta-1 (P23443 whole entry): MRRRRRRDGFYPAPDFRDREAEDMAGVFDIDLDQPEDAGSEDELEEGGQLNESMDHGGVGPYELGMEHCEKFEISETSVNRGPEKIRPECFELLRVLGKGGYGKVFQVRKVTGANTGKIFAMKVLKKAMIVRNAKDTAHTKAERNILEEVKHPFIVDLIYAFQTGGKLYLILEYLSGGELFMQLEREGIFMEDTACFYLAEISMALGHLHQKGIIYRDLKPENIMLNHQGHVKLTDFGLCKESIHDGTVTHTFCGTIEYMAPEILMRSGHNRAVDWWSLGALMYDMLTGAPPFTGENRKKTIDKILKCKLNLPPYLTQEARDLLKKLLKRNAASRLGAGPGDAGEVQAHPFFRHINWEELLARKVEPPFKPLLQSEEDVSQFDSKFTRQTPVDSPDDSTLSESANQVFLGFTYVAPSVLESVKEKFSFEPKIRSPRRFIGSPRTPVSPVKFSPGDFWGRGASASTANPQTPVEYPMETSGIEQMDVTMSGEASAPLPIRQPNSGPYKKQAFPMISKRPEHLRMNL

MeWo = test: Antiproliferative activity against human MeWo cells assessed reduction in cell viability incubated for 4 days in presence of 4-(2-(1H-indazol-4-yl)-6-((4-(methylsulfonyl)piperazin-1-yl)methyl)thieno[3,2-d]pyrimidin-4-yl)morpholine by celltiter-glo assay; format: functional; settings: time 4 day
In short: (§2)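 4-day CellTiter-Glo viability read-out on melanoma lines, cells exposed to increasing concentrations of each inhibitor alone and in combination.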

888-mel [4] = test: Inhibition of AKT phosphorylation in human 888-mel cells preincubated with compound for 24 hrs followed by compound washout and measured after 2 hrs in presence of 4-(2-(1H-indazol-4-yl)-6-((4-(methylsulfonyl)piperazin-1-yl)methyl)thieno[3,2-d]pyrimidin-4-yl)morpholine by immunoblotting analysis; format: cell-based
In short: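 The medium was then exchanged to remove compound. Lysates were prepared 2 and 24 h after washout and immunoblotted for cleaved PARP, p-AKT and p-ERK using HRP secondary antibody and ECL.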

888-mel [5] = test: Antiproliferative activity against human 888-mel cells harboring BRAF V600E mutant assessed as reduction in cell viability incubated for 96 hrs in presence of 4-(2-(1H-indazol-4-yl)-6-((4-(methylsulfonyl)piperazin-1-yl)methyl)thieno[3,2-d]pyrimidin-4-yl)morpholine; format: functional, cell-based
[6] = Antitumor activity against human A375.X1 cells xenografted in mouse assessed as tumor growth inhibition at 15 mg/kg, po administered every third day for 21 days in presence of 4-(2-(1H-indazol-4-yl)-6-((4-(methylsulfonyl)piperazin-1-yl)methyl)thieno[3,2-d]pyrimidin-4-yl)morpholine; format: functional; settings: A375.X1, 504 h, time 21 day, read-out: TGI
In short: (§3)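 Human tumor xenografts in mice. Drugs given orally, as single agents or combined with the PI3K inhibitor. Schedules were daily (QD) or every third day (Q3D) over 21 days. Tumor volume was measured by caliper as (L×W×W)/2. %TGI = 100×[1 − AUC(treatment/d)/AUC(vehicle/d)] from fitted growth curves, with group means. Tumor lysates were immunoblotted for pS6.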

SK-OV-3 = test: Antitumor activity against human SK-OV-3 cells harboring FBXW7 R505L and CDKN2A mutant xenografted in mouse assessed as tumor growth inhibition at 2.5 mg/kg, po; format: functional; settings: read-out: TGI; in short: as §1
A2058 [7] = test: Antitumor activity against human A2058 cells xenografted in mouse assessed as tumor growth inhibition at 15 mg/kg, po administered every third day for 21 days in presence of 4-(2-(1H-indazol-4-yl)-6-((4-(methylsulfonyl)piperazin-1-yl)methyl)thieno[3,2-d]pyrimidin-4-yl)morpholine; format: functional; settings: A2058, 504 h, time 21 day, read-out: TGI; in short: as §3
NCI-H460 = test: Antitumor activity against human NCI-H460 cells harboring KRAS Q61H/PIK3CA E545K/LKB1 Q37/CDKN2A mutant xenografted in mouse assessed as tumor growth inhibition at 2.5 mg/kg, po; format: functional; settings: read-out: TGI; in short: as §1
Ephrin type-A receptor 4 = Ephrin type-A receptor 4 (Homo sapiens, UniProt P54764); test: Inhibition of EphA4 (unknown origin)
Chain of Ephrin type-A receptor 4 (P54764 whole entry): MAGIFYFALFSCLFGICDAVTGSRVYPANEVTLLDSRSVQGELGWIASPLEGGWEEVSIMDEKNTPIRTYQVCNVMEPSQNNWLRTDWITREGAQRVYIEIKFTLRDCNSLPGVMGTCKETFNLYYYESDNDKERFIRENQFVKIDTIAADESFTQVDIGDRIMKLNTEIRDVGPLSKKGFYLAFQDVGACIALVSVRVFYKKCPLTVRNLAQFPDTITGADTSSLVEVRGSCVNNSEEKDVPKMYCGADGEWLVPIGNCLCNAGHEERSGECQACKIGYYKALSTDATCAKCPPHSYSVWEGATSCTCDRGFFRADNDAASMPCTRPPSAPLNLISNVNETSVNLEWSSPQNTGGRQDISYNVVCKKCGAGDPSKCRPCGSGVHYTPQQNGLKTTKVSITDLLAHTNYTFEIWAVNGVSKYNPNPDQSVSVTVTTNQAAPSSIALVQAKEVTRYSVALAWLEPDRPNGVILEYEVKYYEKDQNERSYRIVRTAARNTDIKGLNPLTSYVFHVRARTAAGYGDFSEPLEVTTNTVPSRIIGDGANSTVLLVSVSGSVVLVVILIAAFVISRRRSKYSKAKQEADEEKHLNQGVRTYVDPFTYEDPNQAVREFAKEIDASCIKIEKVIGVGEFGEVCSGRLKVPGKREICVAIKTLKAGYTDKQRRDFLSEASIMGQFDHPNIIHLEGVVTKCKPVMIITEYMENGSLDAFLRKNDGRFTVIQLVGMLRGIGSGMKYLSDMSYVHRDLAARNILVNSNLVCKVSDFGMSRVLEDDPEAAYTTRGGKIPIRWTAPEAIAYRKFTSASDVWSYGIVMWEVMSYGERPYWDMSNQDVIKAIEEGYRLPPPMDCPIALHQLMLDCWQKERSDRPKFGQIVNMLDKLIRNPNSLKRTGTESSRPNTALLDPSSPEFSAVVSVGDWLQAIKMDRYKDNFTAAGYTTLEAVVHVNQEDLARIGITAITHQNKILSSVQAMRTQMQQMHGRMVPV

Malme-3M = test: Antiproliferative activity against human Malme-3M cells assessed reduction in cell viability incubated for 4 days in presence of 4-(2-(1H-indazol-4-yl)-6-((4-(methylsulfonyl)piperazin-1-yl)methyl)thieno[3,2-d]pyrimidin-4-yl)morpholine by celltiter-glo assay; format: functional; settings: time 4 day; in short: as §2
A2058 [8] = test: Antitumor activity against human A2058 cells harboring BRAF V600E/PTEN deletion mutant xenografted in mouse assessed as suppression of AKT phosphorylation at 15 mg/kg, po administered every third day for 21 days and measured after 72 hrs post dose by Western blot analysis; format: functional, organism-based; settings: time 576.0 hrs
[9] = target: Rho-associated protein kinase 1 (Homo sapiens, UniProt Q13464); test: Inhibition of ROCK1 (unknown origin)
Chain of Rho-associated protein kinase 1 (Q13464 whole entry): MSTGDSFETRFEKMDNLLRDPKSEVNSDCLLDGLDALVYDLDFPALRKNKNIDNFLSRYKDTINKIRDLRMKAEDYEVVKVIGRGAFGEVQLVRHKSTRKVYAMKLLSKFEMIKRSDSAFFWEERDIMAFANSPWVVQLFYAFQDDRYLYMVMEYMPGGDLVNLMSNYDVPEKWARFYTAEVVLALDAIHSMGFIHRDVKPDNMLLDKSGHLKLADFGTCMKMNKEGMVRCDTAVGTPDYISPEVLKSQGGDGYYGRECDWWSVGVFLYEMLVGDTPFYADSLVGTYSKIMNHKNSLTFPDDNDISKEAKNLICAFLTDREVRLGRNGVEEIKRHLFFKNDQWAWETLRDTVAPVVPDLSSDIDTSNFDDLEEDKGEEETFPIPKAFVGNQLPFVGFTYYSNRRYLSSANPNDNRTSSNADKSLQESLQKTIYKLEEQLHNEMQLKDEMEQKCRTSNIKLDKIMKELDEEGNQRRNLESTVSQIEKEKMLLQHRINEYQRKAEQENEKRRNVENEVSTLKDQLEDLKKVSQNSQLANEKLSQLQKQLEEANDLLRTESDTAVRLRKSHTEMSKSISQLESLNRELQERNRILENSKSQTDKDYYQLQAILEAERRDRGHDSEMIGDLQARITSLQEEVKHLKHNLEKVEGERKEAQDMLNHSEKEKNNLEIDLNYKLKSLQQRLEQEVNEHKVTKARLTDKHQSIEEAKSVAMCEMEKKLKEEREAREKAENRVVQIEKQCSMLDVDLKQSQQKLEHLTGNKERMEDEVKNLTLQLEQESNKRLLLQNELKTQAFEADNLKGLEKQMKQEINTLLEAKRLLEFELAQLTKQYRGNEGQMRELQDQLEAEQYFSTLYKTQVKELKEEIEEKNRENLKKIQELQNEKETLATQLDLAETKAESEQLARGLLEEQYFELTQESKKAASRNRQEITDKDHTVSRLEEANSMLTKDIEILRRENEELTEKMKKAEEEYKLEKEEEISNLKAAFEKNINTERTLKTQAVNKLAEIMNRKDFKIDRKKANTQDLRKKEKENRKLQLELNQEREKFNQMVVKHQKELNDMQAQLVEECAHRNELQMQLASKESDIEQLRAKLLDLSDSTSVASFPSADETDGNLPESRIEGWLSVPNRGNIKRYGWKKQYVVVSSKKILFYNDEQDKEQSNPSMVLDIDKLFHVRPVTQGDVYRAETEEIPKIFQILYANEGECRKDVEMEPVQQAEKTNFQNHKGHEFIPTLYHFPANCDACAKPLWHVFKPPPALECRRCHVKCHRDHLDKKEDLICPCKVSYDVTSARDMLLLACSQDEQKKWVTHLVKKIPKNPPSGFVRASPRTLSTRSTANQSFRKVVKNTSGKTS

Casein kinase I = test: Inhibition of CK1 (unknown origin); format: protein assay, Homo sapiens
[10] = target: Dual specificity protein kinase CLK3 (Homo sapiens, UniProt P49761); test: Inhibition of CLK3 (unknown origin)
Chain of Dual specificity protein kinase CLK3 (P49761 whole entry): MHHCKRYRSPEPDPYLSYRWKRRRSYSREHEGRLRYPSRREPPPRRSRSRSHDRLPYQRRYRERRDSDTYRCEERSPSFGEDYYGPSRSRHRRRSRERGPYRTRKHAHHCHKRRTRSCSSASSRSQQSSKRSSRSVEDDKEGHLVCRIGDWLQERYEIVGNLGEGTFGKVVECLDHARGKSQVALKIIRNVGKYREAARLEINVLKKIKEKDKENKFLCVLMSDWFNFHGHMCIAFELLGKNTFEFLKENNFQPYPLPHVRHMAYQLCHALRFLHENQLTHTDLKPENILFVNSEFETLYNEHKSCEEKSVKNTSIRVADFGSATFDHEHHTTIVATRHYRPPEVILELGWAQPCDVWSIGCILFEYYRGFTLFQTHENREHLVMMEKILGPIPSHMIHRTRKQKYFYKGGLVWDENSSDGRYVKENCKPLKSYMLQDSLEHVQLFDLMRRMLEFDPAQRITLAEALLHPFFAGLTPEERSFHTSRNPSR

[11] = target: Serine/threonine-protein kinase PAK 2 (Homo sapiens, UniProt Q13177); test: Inhibition of PAK2 (unknown origin)
Chain of Serine/threonine-protein kinase PAK 2 (Q13177 whole entry): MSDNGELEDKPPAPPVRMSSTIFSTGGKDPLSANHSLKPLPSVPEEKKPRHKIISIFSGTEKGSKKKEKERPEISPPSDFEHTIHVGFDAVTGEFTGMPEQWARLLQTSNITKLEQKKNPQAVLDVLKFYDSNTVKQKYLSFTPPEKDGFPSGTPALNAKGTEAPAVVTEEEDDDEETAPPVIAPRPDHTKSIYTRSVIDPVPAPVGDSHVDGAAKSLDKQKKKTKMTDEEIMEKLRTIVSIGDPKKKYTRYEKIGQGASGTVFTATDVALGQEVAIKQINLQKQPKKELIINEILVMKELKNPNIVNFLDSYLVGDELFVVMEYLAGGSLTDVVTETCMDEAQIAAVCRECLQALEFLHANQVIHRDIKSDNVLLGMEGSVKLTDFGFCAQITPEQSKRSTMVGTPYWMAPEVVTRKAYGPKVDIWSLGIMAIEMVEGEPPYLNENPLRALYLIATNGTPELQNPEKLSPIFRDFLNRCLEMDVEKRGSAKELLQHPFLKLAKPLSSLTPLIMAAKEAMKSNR

NCI-H441 = test: Antitumor activity against human NCI-H441 cells harboring KRAS G12V/TP53 R158L/MET high mutant xenografted in mouse assessed as tumor growth inhibition at 5 mg/kg, po; format: functional; settings: read-out: TGI; in short: as §1
A2058 [12] = test: Antitumor activity against human A2058 cells xenografted in mouse assessed as tumor growth inhibition at 6 mg/kg, po administered once a day for 21 days in presence of 4-(2-(1H-indazol-4-yl)-6-((4-(methylsulfonyl)piperazin-1-yl)methyl)thieno[3,2-d]pyrimidin-4-yl)morpholine; format: functional; settings: A2058, 504 h, time 21 day, read-out: TGI; in short: as §3
888-mel [13] = test: Inhibition of S6 phosphorylation in human 888-mel cells preincubated with compound for 24 hrs followed by compound washout and measured after 2 hrs in presence of 4-(2-(1H-indazol-4-yl)-6-((4-(methylsulfonyl)piperazin-1-yl)methyl)thieno[3,2-d]pyrimidin-4-yl)morpholine by immunoblotting analysis; format: cell-based
LOX IMVI = test: Antiproliferative activity against human LOX IMVI cells assessed reduction in cell viability incubated for 4 days in presence of 4-(2-(1H-indazol-4-yl)-6-((4-(methylsulfonyl)piperazin-1-yl)methyl)thieno[3,2-d]pyrimidin-4-yl)morpholine by celltiter-glo assay; format: functional; settings: time 4 day; in short: as §2
CWR22R = test: Antitumor activity against human 22Rv1 cells harboring PIK3CA Q546R/TP53 Q331R mutant xenografted in mouse assessed as tumor growth inhibition at 10 mg/kg, po; format: functional; settings: read-out: TGI
[14] = Antitumor activity against human MOLM16 cells harboring FLT3 T227M mutant xenografted in mouse assessed as tumor growth inhibition at 5 mg/kg, po; format: functional, MOLM-16; settings: read-out: TGI; in short: as §1
[15] = Antiproliferative activity against human SK-MEL-23 cells assessed reduction in cell viability incubated for 4 days in presence of 4-(2-(1H-indazol-4-yl)-6-((4-(methylsulfonyl)piperazin-1-yl)methyl)thieno[3,2-d]pyrimidin-4-yl)morpholine by celltiter-glo assay; format: functional; settings: time 4 day; in short: as §2
[16] = target: RAF proto-oncogene serine/threonine-protein kinase (Homo sapiens, UniProt P04049); test: Inhibition of cRAF (unknown origin)
Chain of RAF proto-oncogene serine/threonine-protein kinase (P04049 whole entry): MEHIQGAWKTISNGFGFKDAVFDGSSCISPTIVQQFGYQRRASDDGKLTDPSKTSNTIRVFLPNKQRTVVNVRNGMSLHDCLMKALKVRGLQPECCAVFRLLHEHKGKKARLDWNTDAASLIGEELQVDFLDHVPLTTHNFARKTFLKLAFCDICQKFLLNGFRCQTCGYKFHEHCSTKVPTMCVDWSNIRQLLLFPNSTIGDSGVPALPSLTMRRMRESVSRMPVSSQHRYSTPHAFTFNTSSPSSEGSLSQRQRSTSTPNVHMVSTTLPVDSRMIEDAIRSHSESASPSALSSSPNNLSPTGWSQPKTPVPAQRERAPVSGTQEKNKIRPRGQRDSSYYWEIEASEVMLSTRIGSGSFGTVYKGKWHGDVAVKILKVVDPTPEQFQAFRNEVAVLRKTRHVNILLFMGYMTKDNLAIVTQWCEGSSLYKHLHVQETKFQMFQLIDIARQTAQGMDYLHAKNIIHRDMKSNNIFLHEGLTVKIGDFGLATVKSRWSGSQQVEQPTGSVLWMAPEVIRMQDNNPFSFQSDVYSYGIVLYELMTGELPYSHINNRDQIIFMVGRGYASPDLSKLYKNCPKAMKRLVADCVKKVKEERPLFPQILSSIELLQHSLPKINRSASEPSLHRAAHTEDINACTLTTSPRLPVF

888-mel [17] = test: Antiproliferative activity against human 888-mel cells assessed reduction in cell viability incubated for 4 days in presence of 4-(2-(1H-indazol-4-yl)-6-((4-(methylsulfonyl)piperazin-1-yl)methyl)thieno[3,2-d]pyrimidin-4-yl)morpholine by celltiter-glo assay; format: functional; settings: time 4 day; in short: as §2
[18] = target: BDNF/NT-3 growth factors receptor (Homo sapiens, UniProt Q16620); test: Inhibition of TrkB (unknown origin)

- IC50 [2]: > 10 µM
- IC50 [3]: > 10 µM
- IC50 (Ephrin type-A receptor 4): > 10 µM
- IC50 [9]: > 10 µM
- IC50 (Casein kinase I): > 10 µM
- IC50 [10]: > 10 µM
- IC50 [11]: > 10 µM
- IC50 [16]: > 10 µM
- IC50 [18]: > 10 µM
SMILES: O=C(c1ccc(F)c(F)c1Nc1ccc(I)cc1F)N1CC(O)([C@@H]2CCCCN2)C1 [COBIMETINIB]
- inhibition in vivo at 2.5 mg/kg [1]: 7%
- Activity (MeWo): 60%
- inhibition (888-mel [4]): Active
- Activity (888-mel [5]): inactive
- inhibition in vivo at 15 mg/kg [6]: 122%
- inhibition in vivo at 2.5 mg/kg (SK-OV-3): 36%
- inhibition in vivo at 15 mg/kg (A2058 [7]): 83%
- inhibition in vivo at 2.5 mg/kg (NCI-H460): 32%
- Activity (Malme-3M): 60%
- Activity (A2058 [8]): Active
- inhibition in vivo at 5 mg/kg (NCI-H441): 59%
- inhibition in vivo at 6 mg/kg (A2058 [12]): 73%
- inhibition (888-mel [13]): Active
- Activity (LOX IMVI): 60%
- inhibition in vivo at 10 mg/kg (CWR22R): 82.5%
- inhibition in vivo at 5 mg/kg [14]: 30%
- Activity [15]: 60%
- Activity (888-mel [17]): 60%
